The source made the active and inactive calls. The rule behind the calls is not given here.
Columns and labels:
[1] = target: T1, Peroxisome proliferator-activated receptor delta (Homo sapiens) (UniProt Q03181); experiment: Agonist activity at human PPARdelta expressed in Escherichia coli assessed as induction of calcium flux at 10 uM by fluorimetry
T1 sequence (whole entry): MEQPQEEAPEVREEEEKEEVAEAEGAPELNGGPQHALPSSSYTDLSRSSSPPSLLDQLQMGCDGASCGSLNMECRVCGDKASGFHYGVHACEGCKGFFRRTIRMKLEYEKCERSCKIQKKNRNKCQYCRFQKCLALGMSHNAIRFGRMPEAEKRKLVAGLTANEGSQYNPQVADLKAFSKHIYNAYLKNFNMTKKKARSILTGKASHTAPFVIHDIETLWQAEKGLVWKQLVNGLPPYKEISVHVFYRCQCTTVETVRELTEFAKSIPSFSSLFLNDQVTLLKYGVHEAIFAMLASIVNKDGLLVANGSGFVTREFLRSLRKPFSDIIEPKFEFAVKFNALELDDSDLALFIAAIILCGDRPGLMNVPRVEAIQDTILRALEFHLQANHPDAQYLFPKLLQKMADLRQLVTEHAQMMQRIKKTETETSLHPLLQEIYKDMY

[2] = target: T1, Peroxisome proliferator-activated receptor delta (Homo sapiens); experiment: Antagonist activity at human PPARdelta expressed in Escherichia coli assessed as inhibition of GW0742-induced calcium flux at 10 uM by fluorimetry
[3] = target: T2, Peroxisome proliferator-activated receptor alpha (Homo sapiens) (UniProt Q07869); experiment: Antagonist activity at human PPARalpha expressed in Escherichia coli assessed as inhibition of […]-induced calcium flux at 10 uM by alpha screen assay
T2 sequence (whole entry): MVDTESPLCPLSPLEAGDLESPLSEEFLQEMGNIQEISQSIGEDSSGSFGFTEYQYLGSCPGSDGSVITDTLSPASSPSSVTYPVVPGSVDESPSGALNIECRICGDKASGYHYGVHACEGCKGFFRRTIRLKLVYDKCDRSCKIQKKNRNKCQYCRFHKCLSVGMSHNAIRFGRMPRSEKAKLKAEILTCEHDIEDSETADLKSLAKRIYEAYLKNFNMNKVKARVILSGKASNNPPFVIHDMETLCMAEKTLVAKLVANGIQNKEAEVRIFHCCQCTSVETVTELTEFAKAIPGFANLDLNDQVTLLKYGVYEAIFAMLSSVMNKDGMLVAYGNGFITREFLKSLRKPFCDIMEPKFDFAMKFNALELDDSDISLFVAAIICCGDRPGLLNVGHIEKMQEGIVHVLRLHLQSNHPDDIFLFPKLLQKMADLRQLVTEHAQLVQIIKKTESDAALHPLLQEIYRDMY

[4] = target: Free fatty acid receptor 1 (Homo sapiens) (UniProt O14842); experiment: Antagonist activity at human FFA1 receptor expressed in HEK293 cells assessed as inhibition of linoleic acid-induced calcium flux at 10 uM by fluorimetry; format: functional, cell-based
[5] = AUC (0 to infinity) in Balb/c mouse at 5 mg/kg, iv by HPLC-MS/MS analysis; format: ADME, organism-based; set-up: dose 5 mg/kg, time infinity, route intravenous; conditions: in vivo
Method in brief: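 Balb/c mice dosed at 5 mg/kg iv or 10 mg/kg po. Plasma concentrations over time used to derive t1/2, AUC0–∞, Vd and total clearance (iv), and tmax, Cmax, AUC0–∞ and oral bioavailability (po).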

[6] = Chemical stability of the compound in FaSSGF after 2 hrs; format: ADME, physicochemical; conditions: read-out: Stability
Method in brief: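 Simulated-fluid stability: 50 µM compound in FaSSIF or FaSSGF (from 10 mM DMSO stock), shaken at 37 °C for 0 and 120 min. Quenched with acetonitrile containing 0.5% HCOOH, centrifuged, supernatant by HPLC. Stability from peak area relative to the 0 min sample; duplicates, mean reported.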

Chain of Free fatty acid receptor 1 (Homo sapiens) (O14842 whole entry): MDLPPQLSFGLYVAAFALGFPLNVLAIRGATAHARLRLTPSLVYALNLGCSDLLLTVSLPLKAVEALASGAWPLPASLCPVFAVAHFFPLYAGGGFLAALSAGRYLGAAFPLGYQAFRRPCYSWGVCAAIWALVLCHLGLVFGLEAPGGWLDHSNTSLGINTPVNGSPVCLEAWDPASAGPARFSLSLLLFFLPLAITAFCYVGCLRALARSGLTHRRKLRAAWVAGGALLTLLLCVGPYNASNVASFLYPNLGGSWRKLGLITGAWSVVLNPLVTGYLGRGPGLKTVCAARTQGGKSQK

Activity [1]: inactive
inhibition [2]: inactive
inhibition [3]: inactive
inhibition [4]: inactive
AUC(0-inf) [5]: 4100 ng·h/mL
remaining at 2 h [6]: 100%
Structure (SMILES): Cc1noc(C)c1-c1ccc(C(=O)N2[C@@H](c3ccccc3Cl)SC[C@H]2C(=O)O)cc1

From ChEMBL document CHEMBL4152367, “Discovery of a Potent Thiazolidine Free Fatty Acid Receptor 2 Agonist with Favorable Pharmacokinetic Properties” (J Med Chem, 2018)
